From ChEMBL document CHEMBL3774374, “The Effect of Small Molecules on Sterol Homeostasis: Measuring 7-Dehydrocholesterol in Dhcr7-Deficient Neuro2a Cells and Human Fibroblasts” (J Med Chem, 2016) come the findings set out here.

What all share (assay type): cell-based
Test [1] concerns the target T1, Delta(24)-sterol reductase (Mus musculus) (UniProt Q8VCH6).
T1 sequence (whole entry): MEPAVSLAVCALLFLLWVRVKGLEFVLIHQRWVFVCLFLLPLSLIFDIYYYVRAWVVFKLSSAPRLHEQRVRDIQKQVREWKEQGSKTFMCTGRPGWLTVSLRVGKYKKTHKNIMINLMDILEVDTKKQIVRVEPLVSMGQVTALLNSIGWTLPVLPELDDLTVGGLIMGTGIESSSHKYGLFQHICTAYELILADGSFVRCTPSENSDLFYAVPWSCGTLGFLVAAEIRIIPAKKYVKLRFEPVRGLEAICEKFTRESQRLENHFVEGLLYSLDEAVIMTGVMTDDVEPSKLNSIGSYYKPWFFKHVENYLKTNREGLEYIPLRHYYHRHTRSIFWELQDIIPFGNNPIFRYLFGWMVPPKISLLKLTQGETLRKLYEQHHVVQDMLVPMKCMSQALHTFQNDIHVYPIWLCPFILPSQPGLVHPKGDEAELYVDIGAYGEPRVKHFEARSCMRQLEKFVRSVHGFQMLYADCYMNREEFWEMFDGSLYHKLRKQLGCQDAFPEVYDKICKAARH
In words: Inhibition of DR24 in Dhcr7-deficient mouse Neuro2a cells assessed as decrease in 7-DHC levels at 1 uM by LC-MS/GC-MS analysis. Summed up: (§1)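 Dhcr7-deficient Neuro2a cells (13000/well, 0.5% FBS medium) on predeposited compound, 24 h at 37 °C. Hoechst-stained and imaged to count cells. Lysed in methanol containing isotope-labelled sterol standards, derivatized with PTAD 20 min at RT, then isocratic C18 UPLC-MS/SRM. Remaining extract silylated with BSTFA for GC-MS, quantified against d7-cholesterol. Follow-up runs in triplicate.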

Test [2] deals with T2, 3-hydroxy-3-methylglutaryl-coenzyme A reductase (Mus musculus) (UniProt Q01237).
T2 sequence (whole entry): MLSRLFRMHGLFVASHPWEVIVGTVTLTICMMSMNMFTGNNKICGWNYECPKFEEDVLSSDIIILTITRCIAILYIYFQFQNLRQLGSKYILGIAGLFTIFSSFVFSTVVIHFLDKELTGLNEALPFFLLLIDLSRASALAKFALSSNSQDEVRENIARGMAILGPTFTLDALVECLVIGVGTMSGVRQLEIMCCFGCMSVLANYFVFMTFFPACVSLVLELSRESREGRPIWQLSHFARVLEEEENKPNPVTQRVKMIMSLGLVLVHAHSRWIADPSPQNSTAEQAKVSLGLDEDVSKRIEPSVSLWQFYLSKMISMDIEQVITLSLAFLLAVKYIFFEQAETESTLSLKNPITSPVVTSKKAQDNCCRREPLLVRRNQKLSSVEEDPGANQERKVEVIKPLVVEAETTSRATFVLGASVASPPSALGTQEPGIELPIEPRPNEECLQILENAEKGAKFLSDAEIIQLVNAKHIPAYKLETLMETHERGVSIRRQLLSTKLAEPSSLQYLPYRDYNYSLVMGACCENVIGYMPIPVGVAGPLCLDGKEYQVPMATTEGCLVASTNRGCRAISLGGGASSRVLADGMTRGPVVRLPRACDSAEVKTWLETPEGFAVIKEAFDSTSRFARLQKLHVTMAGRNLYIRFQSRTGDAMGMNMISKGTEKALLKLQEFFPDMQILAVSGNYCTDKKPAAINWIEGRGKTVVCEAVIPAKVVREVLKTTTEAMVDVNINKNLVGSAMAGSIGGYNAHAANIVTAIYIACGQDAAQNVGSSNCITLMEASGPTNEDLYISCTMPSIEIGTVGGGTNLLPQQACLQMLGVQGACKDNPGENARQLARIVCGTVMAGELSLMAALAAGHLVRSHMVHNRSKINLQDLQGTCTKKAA
In words: Inhibition of HMGCoA reductase in Dhcr7-deficient mouse Neuro2a cells assessed as decrease in 7-DHC levels at 1 uM by LC-MS/GC-MS analysis. Summed up:
as §1

For test [3], the target named is T3, 3-beta-hydroxysteroid-Delta(8),Delta(7)-isomerase (Mus musculus) (UniProt P70245).
T3 sequence (whole entry): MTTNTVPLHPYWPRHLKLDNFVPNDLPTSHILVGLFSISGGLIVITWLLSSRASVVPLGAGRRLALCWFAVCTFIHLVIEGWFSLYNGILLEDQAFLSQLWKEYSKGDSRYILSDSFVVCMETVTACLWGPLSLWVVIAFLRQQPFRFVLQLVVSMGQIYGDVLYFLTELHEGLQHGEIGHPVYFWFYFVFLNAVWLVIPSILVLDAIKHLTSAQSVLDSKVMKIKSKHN
In words: Inhibition of delta 8-7 isomerase in Dhcr7-deficient mouse Neuro2a cells assessed as decrease in 7-DHC levels at 1 uM by LC-MS/GC-MS analysis. The method, boiled down:
as §1

In test [4] the target is T3, 3-beta-hydroxysteroid-Delta(8),Delta(7)-isomerase (Mus musculus). In words: Inhibition of delta 8-7 isomerase in mouse Neuro2a cells assessed as decrease in 7-DHC levels at 1 uM by LC-MS/GC-MS analysis. Summed up: (§2)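 Control Neuro2a cells (10000/well, 0.5% FBS) on compound, 24 h. Hoechst cell count, then methanol lysis with labelled standards (d7-7-DHC, 13C3-desmosterol, 13C3-lanosterol), PTAD derivatization 20 min at RT, UPLC-MS SRM. GC-MS of silylated extract for further sterols.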

The target in test [5] is T1, Delta(24)-sterol reductase (Mus musculus). In words: Inhibition of DR24 in mouse Neuro2a cells assessed as decrease in 7-DHC levels at 1 uM by LC-MS/GC-MS analysis. The method, boiled down:
as §2

Activity calls are given as the source filed them. The calls are words filed in the database; no cut-off is given here.

For `CC(=O)[C@H]1CC[C@H]2[C@@H]3CCC4=CC(=O)CC[C@]4(C)[C@H]3CC[C@]12C`, in test [1], the inhibition result was “Active”. Regarding `CCC(C)(C)C(=O)O[C@H]1C[C@@H](C)C=C2C=C[C@H](C)[C@H](CC[C@@H]3C[C@@H](O)CC(=O)O3)[C@H]21`, the “7-DHC decrease call (active/inactive)” value in test [2] is “Active”. Take `CCN(CC)CCOc1ccc(C(O)(Cc2ccc(Cl)cc2)c2ccc(C)cc2)cc1` (stereo not drawn): the inhibition result in test [1] and in test [3] was “Active” each time.

With `CC[C@H](C)C(=O)O[C@H]1CCC=C2C=C[C@H](C)[C@H](CC[C@@H]3C[C@@H](O)CC(=O)O3)[C@H]21`, in test [2], the “7-DHC decrease call (active/inactive)” value was “Active”.

For the compound `CC[C@H](C)C(=O)O[C@H]1C[C@@H](C)C=C2C=C[C@H](C)[C@H](CC[C@@H]3C[C@@H](O)CC(=O)O3)[C@H]21`, in test [2], the “7-DHC decrease call (active/inactive)” value was “Active”. In the case of `CC[C@H](C)C(=O)O[C@H]1C[C@H](O)C=C2C=C[C@H](C)[C@H](CC[C@@H](O)C[C@@H](O)CC(=O)O)[C@H]21`, the “7-DHC decrease call (active/inactive)” value in test [2] is “Active”. For the compound `CCc1c(C)[nH]c2c1C(=O)C(CN1CCOCC1)CC2` (stereo not drawn), the inhibition result in test [1] was “Active”.

For the compound `CN(C)CCC=C1c2ccccc2COc2ccccc21`, the inhibition entry in test [1] was “Active”. Same read-out and setting: to `CN1CCN(CCCN2c3ccccc3Sc3ccc(C(F)(F)F)cc32)CC1` belongs “Active”. For the compound `CN1CCN(CCCN2c3ccccc3Sc3ccc(Cl)cc32)CC1`, the inhibition result in test [1] and in test [3] was “Active” each time. Regarding `CN1CC[C@]2(c3cccc(O)c3)Cc3nc4ccccc4cc3C[C@H]2C1`, the inhibition entry in test [1] was “Active”. Turning to `CO[C@H]1O[C@@H]2O[C@@]3(C)CC[C@H]4[C@H](C)CC[C@@H]([C@H]1C)[C@@]24OO3`, the “7-DHC decrease call (active/inactive)” value in test [2] was “Active”. As to `C[C@@H]1CC[C@H]2[C@@H](C)C(=O)O[C@@H]3O[C@@]4(C)CC[C@@H]1[C@]32OO4`, the inhibition result in test [2] was “Active”. For `Cc1ccc(NC(=O)c2ccc(CN3CCN(C)CC3)cc2)cc1Nc1nccc(-c2cccnc2)n1`, the inhibition entry in test [1] is “Active”.

With `O=C(O)C[C@H](O)C[C@H](O)/C=C/c1c(C2CC2)nc2ccccc2c1-c1ccc(F)cc1`, in test [4], the “Activity (decrease in 7-DHC levels)” value was “Active”. The “Decrease in 7-DHC levels (active/inactive call)” value in test [5] was “Active”. For the same compound, the “7-DHC decrease call (active/inactive)” value in test [2] is “Active”. For `OCCN1CCN(CCCN2c3ccccc3Sc3ccc(C(F)(F)F)cc32)CC1`, the inhibition result in test [3] was “Active”. Take `OCCN1CCN(CCCN2c3ccccc3Sc3ccc(Cl)cc32)CC1`: the inhibition entry in test [1] and in test [3] was “Active” throughout.

Regarding `OCCOCCN1CCN(C(c2ccccc2)c2ccc(Cl)cc2)CC1` (stereo not drawn), the inhibition result in test [3] is “Active”.
